Results from ChEMBL document CHEMBL3227960, “Inhibition of uptake of catecholamines by benzylamine derivatives” (J Med Chem, 1979).

Tests used:
[1] = Inhibition of [3H]norepinephrine reuptake at NET in Sprague-Dawley rat brain cortical synaptosomes incubated for 5 mins prior to [3H]norepinephrine addition measured after 3 mins by scintillation counting analysis; type: subcellular; details: read-out: I50
Procedure, shortened: (§1)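 Crude P2 synaptosomes from male Sprague-Dawley rat striatum (dopamine) or cerebral cortex (norepinephrine), prepared at 0 °C in 0.32 M sucrose. Tritiated substrate 0.1 μM, 37 °C. Uptake quenched with cold saline plus 100 μM unlabelled substrate, then filtered. 0 °C blanks subtracted. Three inhibitor concentrations, each in triplicate. I50 taken where A0/A1 = 2, by linear regression against concentration.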

[2] = target: Sodium-dependent dopamine transporter (Rattus norvegicus, UniProt P23977); assay: Inhibition of [3H]dopamine reuptake at DAT in Sprague-Dawley rat brain striatal synaptosomes incubated for 5 mins prior to [3H]dopamine addition measured after 3 mins by scintillation counting analysis; type: subcellular; details: read-out: I50; procedure, shortened: as §1
Sequence of Sodium-dependent dopamine transporter (P23977 whole entry): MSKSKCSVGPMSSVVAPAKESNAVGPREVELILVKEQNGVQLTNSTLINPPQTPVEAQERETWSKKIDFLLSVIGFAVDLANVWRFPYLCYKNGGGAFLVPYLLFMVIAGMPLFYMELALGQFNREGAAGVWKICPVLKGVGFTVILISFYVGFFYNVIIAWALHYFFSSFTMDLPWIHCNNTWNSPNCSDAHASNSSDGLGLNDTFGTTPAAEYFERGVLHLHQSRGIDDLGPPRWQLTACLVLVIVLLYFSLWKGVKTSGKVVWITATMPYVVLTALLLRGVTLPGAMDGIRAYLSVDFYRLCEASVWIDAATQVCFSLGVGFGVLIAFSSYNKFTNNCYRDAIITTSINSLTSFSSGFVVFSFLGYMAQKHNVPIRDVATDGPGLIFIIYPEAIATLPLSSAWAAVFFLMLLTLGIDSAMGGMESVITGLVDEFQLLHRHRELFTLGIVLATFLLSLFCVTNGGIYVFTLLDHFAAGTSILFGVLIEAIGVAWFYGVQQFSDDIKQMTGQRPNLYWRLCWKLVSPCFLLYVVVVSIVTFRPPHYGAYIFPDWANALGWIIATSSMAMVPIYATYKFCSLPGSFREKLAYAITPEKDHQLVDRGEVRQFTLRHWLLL

SMILES | IC50 [1] | IC50 [2]
ClCCNCc1ccccc1Br | 50.2 µM | 326 µM
CCN(CCO)Cc1cccc(C)c1 | 49 µM | 250 µM
CCN(CCO)Cc1ccccc1Br | 78 µM | 640 µM
CCN(CCCl)Cc1cccc(OC)c1 | 23.2 µM | 127 µM
CCN(CCO)Cc1ccccc1C | 137 µM | 1050 µM
CCN(CCCl)Cc1ccccc1OC | 31.1 µM | 303 µM
CCN(CCCl)Cc1ccccc1Br | 0.05 µM | 5.87 µM
CCN(CCCl)Cc1cccc(C)c1 | 0.77 µM | 28.6 µM
CCN(CCCl)Cc1ccc(OC)cc1 | 29.8 µM | 147 µM
CCN(CCCl)Cc1ccc(C)cc1 | 3.05 µM | 78.4 µM
